According to ChEMBL document CHEMBL1765014, “Non-peptide NK1 receptor ligands based on the 4-phenylpyridine moiety” (Bioorg Med Chem, 2011):
The source made the active and inactive calls. No cut-off for these calls is given here.

Experiments:
Substance-P receptor = Substance-P receptor (Homo sapiens, UniProt P25103); experiment: Displacement of [125I]BH-SP from human recombinant NK1 receptor expressed in CHO cells after 90 mins; assay type: cell-based
[1] = Antiangiogenic activity in bovine CVEC cell assessed as inhibition of Sar9-SP-sulfone-induced cell migration at 1 uM after 4 hrs by microscopic analysis; assay type: functional; settings: Bos taurus
Method in brief: (§1)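 Bovine post-capillary venular endothelial cells (CVEC), cultured as previously described. Cells migrated toward 10 nM Sar9-SP-sulfone with or without test compound in a Neuroprobe microchemotaxis chamber and were evaluated after 4 h. Results are expressed as % inhibition of Sar9-SP-sulfone-induced activity. Data are means ± SEM of three experiments; Student's t test.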

CVEC [2] = experiment: Antiangiogenic activity in bovine CVEC cell assessed as cell migration at 100 nM to 1 uM after 4 hrs by microscopic analysis; assay type: functional, cell-based; settings: Bos taurus; method in brief: as §1
CVEC [3] = experiment: Antiangiogenic activity in bovine CVEC cell assessed as cell proliferation at 100 nM to 1 uM after 48 hrs by microscopic analysis; assay type: functional, cell-based; settings: Bos taurus
Method in brief: (§2)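 Subconfluent, synchronized bovine CVEC were stimulated with 10 nM Sar9-SP-sulfone, with or without test compound, for 48 h. Fixed and stained cells were counted microscopically as total cell number per well. Results are expressed as % inhibition of agonist-induced proliferation. Data are means ± SEM of three experiments; Student's t test.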

[4] = Antiangiogenic activity in bovine CVEC cell assessed as inhibition of Sar9-SP-sulfone-induced cell migration at 100 nM after 4 hrs by microscopic analysis; assay type: functional; settings: Bos taurus; method in brief: as §1
[5] = Antiangiogenic activity in bovine CVEC cell assessed as inhibition of Sar9-SP-sulfone-induced proliferation at 100 nM after 48 hrs by microscopic analysis; assay type: functional; settings: Bos taurus; method in brief: as §2
[6] = Antiangiogenic activity in bovine CVEC cell assessed as inhibition of Sar9-SP-sulfone-induced proliferation at 1 uM after 48 hrs by microscopic analysis; assay type: functional; settings: Bos taurus; method in brief: as §2
[7] = Antiangiogenic activity in bovine CVEC cell assessed as inhibition of Sar9-SP-sulfone-induced proliferation after 48 hrs by microscopic analysis; assay type: functional, cell-based; settings: Bos taurus; method in brief: as §2
[8] = Antiangiogenic activity in bovine CVEC cell assessed as inhibition of Sar9-SP-sulfone-induced cell migration after 4 hrs by microscopic analysis; assay type: functional, cell-based; settings: Bos taurus; method in brief: as §1

Substance-P receptor, sequence (P25103 whole entry): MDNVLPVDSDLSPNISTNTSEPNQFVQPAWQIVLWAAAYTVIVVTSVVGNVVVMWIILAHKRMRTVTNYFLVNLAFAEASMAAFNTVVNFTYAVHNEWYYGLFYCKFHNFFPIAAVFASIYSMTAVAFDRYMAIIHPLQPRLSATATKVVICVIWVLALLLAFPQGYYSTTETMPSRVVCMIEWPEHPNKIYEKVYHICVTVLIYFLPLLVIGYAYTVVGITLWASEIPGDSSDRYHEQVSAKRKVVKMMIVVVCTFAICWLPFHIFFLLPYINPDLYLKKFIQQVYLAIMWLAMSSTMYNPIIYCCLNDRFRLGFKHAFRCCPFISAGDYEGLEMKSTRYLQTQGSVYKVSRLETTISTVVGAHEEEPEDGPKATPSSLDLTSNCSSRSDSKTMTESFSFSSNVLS

| SMILES | IC50 (Substance-P receptor) | further results |
| --- | --- | --- |
| Cc1c(C(=O)NCc2cc(C(F)(F)F)cc(C(F)(F)F)c2)c(-c2ccccc2)cc2nnnn12 | 279 nM | – |
| O=C(NCc1cc(C(F)(F)F)cc(C(F)(F)F)c1)c1c(CO)nc2ccccc2c1-c1ccccc1 | 227 nM | – |
| Cc1c(C(=O)NCc2cc(C(F)(F)F)cc(C(F)(F)F)c2)c(-c2ccccc2)cc2nncn12 | 698 nM | – |
| COc1ccccc1CNC(=O)c1c(-c2ccccc2)ccnc1C | – | inhibition at 1 µM [1]: 9%; IC50 [7]: > 1000 nM; inhibition at 0.1 µM [4]: 0%; inhibition at 0.1 µM [5]: 0%; inhibition at 1 µM [6]: 11%; IC50 [8]: > 1000 nM |
| Cc1nc(Cl)cc(-c2ccccc2)c1C(=O)NCc1cc(C(F)(F)F)cc(C(F)(F)F)c1 | 270 nM | – |
| Cc1c(C(=O)NCc2cc(C(F)(F)F)cc(C(F)(F)F)c2)c(-c2ccccc2)cc[n+]1[O-] | 342 nM | – |
| O=C(NCc1cc(C(F)(F)F)cc(C(F)(F)F)c1)c1c(-c2ccccc2)ccnc1CCl | 235 nM | – |
| Cc1nc2ccccc2c(-c2ccccc2)c1C(=O)NCc1cc(C(F)(F)F)cc(C(F)(F)F)c1 | 257 nM | – |
| Cc1cc(-c2ccccc2)c(C(=O)NCc2cc(C(F)(F)F)cc(C(F)(F)F)c2)c(C)n1 | 434 nM | – |
| Cc1nccc(-c2ccccc2)c1C(=O)NCc1cc(C(F)(F)F)cc(C(F)(F)F)c1 | 653 nM | – |

The remaining compounds from weak to strong by IC50 (Substance-P receptor), led by results:

| IC50 (Substance-P receptor) | SMILES | further results |
| --- | --- | --- |
| 208 nM | O=C(NCc1cc(C(F)(F)F)cc(C(F)(F)F)c1)c1cnc2ccccc2c1-c1ccccc1 | – |
| 98 nM | Cc1nccc(-c2ccccc2)c1C(=O)N(C)Cc1cc(C(F)(F)F)cc(C(F)(F)F)c1 | – |
| 92 nM | CN(Cc1cc(C(F)(F)F)cc(C(F)(F)F)c1)C(=O)c1cnc2ccccc2c1-c1ccccc1 | – |
| 91 nM | Cc1nc(Cl)cc(-c2ccccc2)c1C(=O)N(C)Cc1cc(C(F)(F)F)cc(C(F)(F)F)c1 | – |
| 57 nM | Cc1c(C(=O)N(C)Cc2cc(C(F)(F)F)cc(C(F)(F)F)c2)c(-c2ccccc2)cc2nnnn12 | – |
| 53 nM | Cc1nc(N2CCN(C)CC2)cc(-c2ccccc2)c1C(=O)NCc1cc(C(F)(F)F)cc(C(F)(F)F)c1 | inhibition at 1 µM [1]: 100%; Activity (CVEC [2]): inactive; Activity (CVEC [3]): inactive; inhibition at 0.1 µM [4]: 100%; inhibition at 0.1 µM [5]: 33.5%; inhibition at 1 µM [6]: 76.3% |
| 53 nM | Cc1c(C(=O)N(C)Cc2cc(C(F)(F)F)cc(C(F)(F)F)c2)c(-c2ccccc2)cc2nncn12 | – |
| 52 nM | CN(Cc1cc(C(F)(F)F)cc(C(F)(F)F)c1)C(=O)c1c(-c2ccccc2)ccnc1CCl | – |
| 42 nM | CN(Cc1cc(C(F)(F)F)cc(C(F)(F)F)c1)C(=O)c1c(CO)nc2ccccc2c1-c1ccccc1 | – |
| 41 nM | Cc1cc(-c2ccccc2)c(C(=O)N(C)Cc2cc(C(F)(F)F)cc(C(F)(F)F)c2)c(C)n1 | – |
| 32 nM | Cc1c(C(=O)N(C)Cc2cc(C(F)(F)F)cc(C(F)(F)F)c2)c(-c2ccccc2)cc[n+]1[O-] | – |
| 19 nM | Cc1nc2ccccc2c(-c2ccccc2)c1C(=O)N(C)Cc1cc(C(F)(F)F)cc(C(F)(F)F)c1 | – |
| 4.8 nM | Cc1nc(N2CCN(C)CC2)cc(-c2ccccc2)c1C(=O)N(C)Cc1cc(C(F)(F)F)cc(C(F)(F)F)c1 | inhibition at 1 µM [1]: 99%; Activity (CVEC [2]): inactive; Activity (CVEC [3]): inactive; inhibition at 0.1 µM [4]: 100%; inhibition at 0.1 µM [5]: 7.6%; inhibition at 1 µM [6]: 79.7% |
